The values that follow come from ChEMBL document CHEMBL2086242, “Synthesis and SAR studies of mono O-prenylated coumarins as potent 15-lipoxygenase inhibitors” (Eur J Med Chem, 2012).

What is called pIC50 is −log10 of the IC50, conventionally taken in molar units.

The structures appear in SMILES notation. pIC50: −log10 of the molar value. Calls of active or inactive are those of the source. No cut-off for these calls is given here. Some results are limits rather than exact numbers.

The nature of assay [1]: Inhibition of soybean 15-lipoxygenase by MBTH-DMAB method. On the set-up: species or system Glycine max. A digest of the protocol:
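Test sample in ethanol was preincubated 5 min at room temperature with SLO (stock 4000 units/mL) in 50 mM phosphate, pH 7.0, with an ethanol control. Linoleic acid (Tween 20/KOH) started peroxidation. After 7 min, DMAB (solution A) and then MBTH with hemoglobin at pH 5.0 (solution B) developed colour. After 5 min more, 2% SDS stopped the reaction.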

In assay [2] the target is T1, Polyunsaturated fatty acid lipoxygenase ALOX15 (Homo sapiens, UniProt P16050).
T1 sequence (P16050 whole entry): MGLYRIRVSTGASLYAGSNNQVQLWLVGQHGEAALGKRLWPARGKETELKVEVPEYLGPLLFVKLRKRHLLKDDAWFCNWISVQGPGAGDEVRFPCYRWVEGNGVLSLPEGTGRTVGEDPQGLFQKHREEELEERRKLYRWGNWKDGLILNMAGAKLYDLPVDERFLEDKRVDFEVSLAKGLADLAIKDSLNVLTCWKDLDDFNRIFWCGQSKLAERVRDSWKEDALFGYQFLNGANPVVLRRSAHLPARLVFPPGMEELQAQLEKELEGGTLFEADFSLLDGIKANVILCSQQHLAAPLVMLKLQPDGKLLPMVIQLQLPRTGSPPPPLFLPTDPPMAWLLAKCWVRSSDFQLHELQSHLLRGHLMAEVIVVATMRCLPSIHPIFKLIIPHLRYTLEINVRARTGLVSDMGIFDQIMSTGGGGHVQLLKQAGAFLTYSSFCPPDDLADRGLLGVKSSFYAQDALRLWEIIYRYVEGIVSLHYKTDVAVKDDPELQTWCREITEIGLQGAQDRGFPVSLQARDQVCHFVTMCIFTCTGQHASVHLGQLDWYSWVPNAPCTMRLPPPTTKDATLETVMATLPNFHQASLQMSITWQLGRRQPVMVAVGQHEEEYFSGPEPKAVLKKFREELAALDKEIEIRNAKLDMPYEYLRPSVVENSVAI
The assay is described as follows: Inhibition of recombinant human 15-lipoxygenase by MBTH-DMAB method.

Assay [3] concerns Glycine max. The assay is described as follows: Competitive inhibition of soybean 15-lipoxygenase at 1.25 to 5 uM by Lineweaver-Burk plot. The method in brief:
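Soybean 15-lipoxygenase activity was read by the MBTH–DMAB end-point method at linoleic acid levels of 25, 50, 100 and 200, plotted as double-reciprocal (Lineweaver–Burk) curves with and without inhibitor.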

As for `CC(C)=CCC/C(C)=C/COc1cccc2oc(=O)ccc12`, in assay [1], the pIC50 was 5.55.

As for `CC(C)=CCC/C(C)=C/CC/C(C)=C/COc1cc(=O)oc2ccccc12`, the pIC50 in assay [1] is 5.46.

In turn, `CC(C)=CCOc1cc2ccccc2oc1=O` showed a pIC50 in assay [1] of 4.26.

`CC(C)=CCC/C(C)=C/CC/C(C)=C/COc1ccc2ccc(=O)oc2c1` [UMBELLIPRENIN]: the pIC50 in assay [1] is 5.51.

`CC(C)=CCOc1ccc2oc(=O)ccc2c1` had a pIC50 in assay [1] of 4.16.

`CC(C)=CCOc1ccc2ccc(=O)oc2c1` [7-PRENYLOXYCOUMARIN] had a pIC50 in assay [1] of 4.22.

As for `CC(C)=CCC/C(C)=C/CC/C(C)=C/COc1cccc2oc(=O)ccc12`, the pIC50 in assay [2] is 5.44; in assay [1] it was 6.10.

On to `CC(C)=CCC/C(C)=C/CC/C(C)=C/COc1cccc2ccc(=O)oc12`, for which, in assay [1], the pIC50 was 5.24.

As for `O=C(O)/C=C/c1ccc(O)c(O)c1` [CAFFEIC ACID], the negative-log IC50 (pIC50) in assay [1] was 4.40.

Consider `CC(C)=CCC/C(C)=C/COc1cc(=O)oc2ccccc12`, for which the figures for the pIC50 in assay [2] and in assay [1] were 4.37 and 5.25, respectively.

In assay [1], `CC(C)=CCOc1cc(=O)oc2ccccc12` gave a pIC50 of 4.36.

On to `CC(C)=CCC/C(C)=C/CC/C(C)=C/COc1cc2ccccc2oc1=O`, for which the inhibition entry in assay [3] is “Active”. In addition, the pIC50 is less than 4.30 in assay [2] and 5.77 in assay [1].

With `CC(C)=CCC/C(C)=C/CC/C(C)=C/COc1ccc2oc(=O)ccc2c1`, the pIC50 is 5.89 in assay [2] and 5.68 in assay [1].

In the case of `CC(C)=CCOc1cccc2ccc(=O)oc12`, in assay [1], the pIC50 is 4.33.

For the compound `CC(C)=CCC/C(C)=C/COc1ccc2oc(=O)ccc2c1`, the pIC50 in assay [2] is 5.17; in assay [1] it was 5.02.

`CC(C)=CCC/C(C)=C/COc1cccc2ccc(=O)oc12`: the negative logarithm of the IC50 (pIC50) in assay [1] is 5.09.

As for `CC(C)=CCC/C(C)=C/COc1ccc2ccc(=O)oc2c1` [AURAPTENE], the negative-log IC50 (pIC50) in assay [1] is 5.20.

For `CC(C)=CCOc1cccc2oc(=O)ccc12`, the pIC50 in assay [1] is 4.40.

With `Cc1nc(N2CCN(C)CC2)nc2c1Nc1ccccc1S2`, the negative-log IC50 (pIC50) in assay [1] was 4.67.

Take `CC(C)=CCC/C(C)=C/CC/C(C)=C/COc1ccccc1` [FARNESYL PHENYL ETHER]: the pIC50 in assay [2] was less than 4.30; in assay [1], 5.57.

As for `CC(C)=CCC/C(C)=C/COc1cc2ccccc2oc1=O`, the figures for the pIC50 in assay [2] and in assay [1] were less than 4.00 and 5.33, respectively.
